From ChEMBL document CHEMBL2424657, “Identification of the KDM2/7 histone lysine demethylase subfamily inhibitor and its antiproliferative activity” (J Med Chem, 2013) come the findings set out here.

The subject of one experiment is N2a. In words: Growth inhibition of mouse N2A cells after 48 hrs by MTT assay. It counts as functional. Summed up: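 Cells were seeded at 5000/well in RPMI 1640 with 10% FBS and allowed to attach overnight, then exposed for 48 h at 37 °C in 5% CO2. MTT was added for 3 h, and the dye was solubilized in HCl–2-propanol and read at 560 nm (reference 750 nm).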
(In general: Tetrazolium assays rely on reduction of a dye to a coloured formazan, in cell work by metabolically active cells.)

Experiment [1] concerns the target Lysine-specific demethylase 7A/7B (Mus musculus) (UniProt Q3UWM4+Q80TJ7). In words: Inhibition of KDM7A/7B in mouse N2a cells assessed as H3K27me2 level after 24 hrs by Western blot analysis. It counts as cell-based. Summed up: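 Cells (5×10^5) were treated for 24 h in OPTI-MEM and lysed in SDS buffer. Equal protein amounts, set by Bradford assay, were resolved on 4–20% SDS-PAGE and blotted. Blots were probed with anti-H3K27me2 (1:1000) and anti-H3 (1:100000) as loading reference, detected with an HRP secondary antibody, and visualized by ECL.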
In general terms: A western blot detects proteins with antibodies after separation by electrophoresis.

Sequence of Lysine-specific demethylase 7A/7B (Mus musculus) (Q3UWM4 whole entry, looked up): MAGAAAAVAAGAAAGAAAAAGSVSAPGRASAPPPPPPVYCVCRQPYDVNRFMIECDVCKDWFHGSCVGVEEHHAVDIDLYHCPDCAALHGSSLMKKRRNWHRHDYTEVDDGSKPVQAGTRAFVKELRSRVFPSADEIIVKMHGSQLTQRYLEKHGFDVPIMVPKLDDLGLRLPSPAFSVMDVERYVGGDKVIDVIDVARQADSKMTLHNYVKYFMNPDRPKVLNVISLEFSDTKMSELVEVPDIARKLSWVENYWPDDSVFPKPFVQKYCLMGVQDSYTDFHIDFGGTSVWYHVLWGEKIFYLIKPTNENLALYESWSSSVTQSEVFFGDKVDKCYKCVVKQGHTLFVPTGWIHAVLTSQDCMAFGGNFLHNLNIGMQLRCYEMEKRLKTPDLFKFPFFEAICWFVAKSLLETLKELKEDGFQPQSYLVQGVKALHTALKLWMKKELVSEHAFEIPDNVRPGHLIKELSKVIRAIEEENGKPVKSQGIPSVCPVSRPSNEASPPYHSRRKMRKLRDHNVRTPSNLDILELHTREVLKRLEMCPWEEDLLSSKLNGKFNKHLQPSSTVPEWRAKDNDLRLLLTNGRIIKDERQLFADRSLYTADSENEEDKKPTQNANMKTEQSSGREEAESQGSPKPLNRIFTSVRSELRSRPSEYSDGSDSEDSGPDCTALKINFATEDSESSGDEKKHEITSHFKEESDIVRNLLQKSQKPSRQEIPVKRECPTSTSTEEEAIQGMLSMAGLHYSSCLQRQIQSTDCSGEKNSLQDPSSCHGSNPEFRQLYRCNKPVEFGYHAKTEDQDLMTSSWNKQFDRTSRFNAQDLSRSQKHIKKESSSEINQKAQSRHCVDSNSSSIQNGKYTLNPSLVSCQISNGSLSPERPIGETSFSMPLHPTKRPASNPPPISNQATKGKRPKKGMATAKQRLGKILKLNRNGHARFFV
Sequence of Lysine-specific demethylase 7A/7B (Mus musculus) (Q80TJ7 whole entry, looked up): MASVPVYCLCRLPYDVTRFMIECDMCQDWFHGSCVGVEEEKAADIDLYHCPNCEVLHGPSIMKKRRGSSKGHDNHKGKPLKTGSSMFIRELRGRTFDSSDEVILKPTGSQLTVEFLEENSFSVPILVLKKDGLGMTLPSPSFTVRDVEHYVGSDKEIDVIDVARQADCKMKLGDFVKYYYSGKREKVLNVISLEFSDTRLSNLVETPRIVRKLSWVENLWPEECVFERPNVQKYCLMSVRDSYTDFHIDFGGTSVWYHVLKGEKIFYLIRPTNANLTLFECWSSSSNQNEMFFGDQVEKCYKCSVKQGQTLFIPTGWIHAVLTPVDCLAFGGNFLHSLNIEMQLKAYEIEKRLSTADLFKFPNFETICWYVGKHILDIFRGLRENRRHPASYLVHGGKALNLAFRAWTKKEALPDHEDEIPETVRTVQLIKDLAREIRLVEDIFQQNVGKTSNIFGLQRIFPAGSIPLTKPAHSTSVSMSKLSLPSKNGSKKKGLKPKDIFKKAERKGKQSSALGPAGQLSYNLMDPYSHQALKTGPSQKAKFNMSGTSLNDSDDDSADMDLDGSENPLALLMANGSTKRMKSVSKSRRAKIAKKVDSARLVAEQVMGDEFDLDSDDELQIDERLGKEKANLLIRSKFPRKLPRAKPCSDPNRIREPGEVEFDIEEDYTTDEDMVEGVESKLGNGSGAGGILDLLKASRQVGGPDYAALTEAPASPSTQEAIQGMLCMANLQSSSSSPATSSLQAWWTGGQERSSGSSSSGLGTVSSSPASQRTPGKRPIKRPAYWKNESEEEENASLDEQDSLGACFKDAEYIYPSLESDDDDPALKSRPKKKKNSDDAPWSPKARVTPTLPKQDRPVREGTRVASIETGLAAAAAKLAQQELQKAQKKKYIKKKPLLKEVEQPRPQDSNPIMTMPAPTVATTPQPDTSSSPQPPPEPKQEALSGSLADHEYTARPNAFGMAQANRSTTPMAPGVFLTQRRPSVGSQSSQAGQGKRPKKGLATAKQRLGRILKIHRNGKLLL

One may read the GI50 as the concentration that inhibits growth by half. Read a low GI50 as greater sensitivity of the cells. Take `O=C(O)CCN(O)C(=O)CCCCCCCCC1CC1`: the GI50 in the experiment on N2a is 86 µM. The inhibition entry in experiment [1] was “Dose-dependent effect”.
